ChEMBL document CHEMBL3351841, “Differential modes of peptide binding onto replicative sliding clamps from various bacterial origins” (J Med Chem, 2014)
Where a SMILES comes first, the peptide text is derived from it. [ ]: non-standard residue; d: D form. Phe(3,4-Cl2) = N[C@@H](Cc1ccc(Cl)c(Cl)c1)C(=O)O; Cha = N[C@@H](CC1CCCCC1)C(=O)O

Columns and labels:
[1] = Binding affinity to Escherichia coli DNA sliding clamp protein expressed in Escherichia coli BL21(DE3) pLys by SPR assay
Outline: (§1)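 Competition SPR at 25 °C in Hepes 10 mM pH 7.4, 0.15 M NaCl, 3 mM EDTA. Clamp (0.25 μM) was preincubated with challenger peptide (1.5 nM to 100 μM), then injected over a chip carrying immobilized P1 peptide (Pol IV C-terminal heptamer). IC50 was taken from inhibition of clamp/P1 binding.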

[2] = Binding affinity to Bacillus subtilis DNA sliding clamp protein expressed in Escherichia coli BL21(DE3) pLys at 30 degC by ITC assay
Outline: (§2)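 ITC at 30 °C. Peptide (200–600 μM) was injected stepwise (2 μL) into clamp solution (20–60 μM), with peptide/SC ratio 10, in Hepes 10 mM pH 7.4, NaCl 0.15 M, EDTA 3 mM. Peptide-into-buffer controls were subtracted, and N, KD, ΔH and ΔS were derived. Performed at least twice.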

[3] = Binding affinity to Pseudomonas aeruginosa DNA sliding clamp protein expressed in Escherichia coli BL21(DE3) pLys at 30 degC by ITC assay; outline: as §2
[4] = Binding affinity to Bacillus subtilis DNA sliding clamp protein expressed in Escherichia coli BL21(DE3) pLys by SPR assay; outline: as §1
[5] = Binding affinity to Staphylococcus aureus DNA sliding clamp protein expressed in Escherichia coli BL21(DE3) pLys at 30 degC by ITC assay; outline: as §2
[6] = Binding affinity to Escherichia coli DNA sliding clamp protein expressed in Escherichia coli BL21(DE3) pLys at 30 degC by ITC assay; outline: as §2
[7] = Binding affinity to Staphylococcus aureus DNA sliding clamp protein expressed in Escherichia coli BL21(DE3) pLys by SPR assay; outline: as §1
[8] = Binding affinity to Escherichia coli DNA sliding clamp protein expressed in Escherichia coli BL21(DE3) pLys at 25 degC by ITC assay
Outline: (§3)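 iTC200 calorimetry at 25 °C. Peptide (200–600 μM) was titrated in 2 μL injections into clamp (20–60 μM), with peptide/SC ratio 10, in 10 mM Hepes pH 7.4, 0.15 M NaCl, 3 mM EDTA. Data were corrected against peptide-into-buffer controls and fit for N, KD, ΔH and ΔS. At least two experiments.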

[9] = Binding affinity to Bacillus subtilis DNA sliding clamp protein expressed in Escherichia coli BL21(DE3) pLys at 25 degC by ITC assay; outline: as §3
[10] = Binding affinity to Mycobacterium tuberculosis DNA sliding clamp protein expressed in Escherichia coli BL21(DE3) pLys at 25 degC by ITC assay
Outline: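 ITC at 25 °C. Peptide (200−600 μM) titrated in 2 μL injections into clamp (20−60 μM) at a peptide/clamp ratio of 10, in 10 mM Hepes pH 7.4, 0.15 M NaCl, 3 mM EDTA. Corrected using peptide-into-buffer controls. N, KD, ΔH and ΔS fitted; at least two experiments.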

[11] = Binding affinity to Pseudomonas aeruginosa DNA sliding clamp protein expressed in Escherichia coli BL21(DE3) pLys at 25 degC by ITC assay
Outline: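 His-tagged P. aeruginosa (PAO1) dnaN clamp from pET-15b, IPTG 0.1 mM at 28 °C overnight; Ni-NTA then MonoQ purified, ultracentrifuged. Peptide (200–600 μM) titrated in 2 μL injections into clamp (20–60 μM), peptide/clamp ratio 10, in 10 mM Hepes pH 7.4, 0.15 M NaCl, 3 mM EDTA. Heat of peptide into buffer subtracted; KD, N, ΔH, ΔS fitted; at least two runs.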

[12] = Binding affinity to Pseudomonas aeruginosa DNA sliding clamp protein expressed in Escherichia coli BL21(DE3) pLys by SPR assay; outline: as §1
[13] = Binding affinity to Mycobacterium tuberculosis DNA sliding clamp protein expressed in Escherichia coli BL21(DE3) pLys by SPR assay
Outline: (§4)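 SPR competition at 25 °C in Hepes 10 mM pH 7.4, 0.15 M NaCl, 3 mM EDTA. Clamp (0.25 μM) preincubated with challenger peptide (1.5 nM to 100 μM), then injected over a chip loaded with P1 peptide. IC50 taken from inhibition of clamp/P1 binding; at least three independent experiments.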

[14] = tested on: Mycobacterium tuberculosis; experiment: Binding affinity to Mycobacterium tuberculosis DNA sliding clamp protein expressed in Escherichia coli BL21(DE3) pLys assessed as association constant at 25 degC by SPR assay
Outline: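 Direct SPR binding at 25 °C in 10 mM Hepes pH 7.4, 0.15 M NaCl, 3 mM EDTA. Ni-NTA/MonoQ-purified clamp (0.125−2 μM) injected at 50 μL/min over immobilized P1, the E. coli Pol IV C-terminal heptamer. Background subtracted; 1:1 Langmuir fit gives KA.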

[15] = Binding affinity to Pseudomonas aeruginosa DNA sliding clamp protein expressed in Escherichia coli BL21(DE3) pLys at 25 degC by SPR assay; outline: as §1
[16] = Binding affinity to Staphylococcus aureus DNA sliding clamp protein expressed in Escherichia coli BL21(DE3) pLys at 25 degC by SPR assay; outline: as §1
[17] = Binding affinity to Bacillus subtilis DNA sliding clamp protein expressed in Escherichia coli BL21(DE3) pLys at 25 degC by SPR assay; outline: as §1
Bacillus subtilis = experiment: Binding affinity to Bacillus subtilis DNA sliding clamp protein expressed in Escherichia coli BL21(DE3) pLys assessed as association constant at 25 degC by SPR assay
Outline: (§5)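 Biacore SPR at 25 °C in 10 mM Hepes pH 7.4, 0.15 M NaCl, 3 mM EDTA. The E. coli Pol IV C-terminal heptamer (P1) was immobilized, and the clamp (Ni-NTA then MonoQ purified) was injected at 0.125–2 μM at 50 μL/min. After background subtraction, data were fit to a 1:1 Langmuir model to give KA.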

Pseudomonas aeruginosa = experiment: Binding affinity to Pseudomonas aeruginosa DNA sliding clamp protein expressed in Escherichia coli BL21(DE3) pLys assessed as association constant at 25 degC by SPR assay; outline: as §5
[18] = Binding affinity to Escherichia coli DNA sliding clamp protein expressed in Escherichia coli BL21(DE3) pLys at 25 degC by SPR assay; outline: as §1
[19] = Binding affinity to Mycobacterium tuberculosis DNA sliding clamp protein expressed in Escherichia coli BL21(DE3) pLys at 25 degC by SPR assay; outline: as §4
Escherichia coli = experiment: Binding affinity to Escherichia coli DNA sliding clamp protein expressed in Escherichia coli BL21(DE3) pLys assessed as association constant at 25 degC by SPR assay; outline: as §5
Staphylococcus aureus = experiment: Binding affinity to Staphylococcus aureus DNA sliding clamp protein expressed in Escherichia coli BL21(DE3) pLys assessed as association constant at 25 degC by SPR assay; outline: as §5

Which IC50 [1] does the source give for `CC(=O)N[C@@H](CCC(N)=O)C(=O)N[C@@H](CC1CCCCC1)C(=O)N[C@@H](CC(=O)O)C(=O)N[C@@H](CC(C)C)C(=O)N[C@@H](Cc1ccccc1)C(=O)O` (Ac-Q[Cha]DLF-OH) here?
Its IC50 is 0.17 µM.

What about the Kd [2] of the same compound?
The Kd was 8.2 µM.

And the Kd [3]?
Its Kd is 0.64 µM.

And the IC50 ([4]; read-out: IC50)?
Its IC50 is 2.1 µM.

And the Kd [5]?
Its Kd is 29 µM.

And the Kd [6]?
The Kd was 1 µM.

And the IC50 ([7]; read-out: IC50)?
Its IC50 is 1.54 µM.

What about the Kd [8] of the same compound?
The Kd was 0.23 µM.

And the Kd [9]?
Its Kd is 12.3 µM.

Which IC50 [1] does the source give for `CC(=O)N[C@@H](CCC(N)=O)C(=O)N[C@@H](CC1CCCCC1)C(=O)N[C@@H](CC(=O)O)C(=O)N[C@@H](CC(C)C)C(=O)N[C@@H](Cc1ccc(Cl)c(Cl)c1)C(=O)O` (Ac-Q[Cha]DL[Phe(3,4-Cl2)]-OH) here?
The IC50 was 0.08 µM.

And the Kd [10]?
The Kd was 0.75 µM.

What about the IC50 [4] of the same compound?
Its IC50 is “Not Active”.

And the IC50 [7]?
Its IC50 is “Not Active”.

And the Kd [8]?
The Kd was 0.05 µM.

What about the Kd [11] of the same compound?
The Kd was 0.099 µM.

And the IC50 [12]?
The IC50 was 0.14 µM.

And the IC50 [13]?
Its IC50 is 0.85 µM.

Which KA [14] does the source give for H-RQLVLGL-OH here?
Its KA is 4.6 ×10⁶ /M.

And the Kd [15]?
The Kd was 0.58 µM.

What about the Kd [16] of the same compound?
The Kd was 0.25 µM.

What about the Kd [17] of the same compound?
Its Kd is 0.29 µM.

And the KA (Bacillus subtilis)?
Its KA is 3.5 ×10⁶ /M.

And the KA (Pseudomonas aeruginosa)?
Its KA is 1.7 ×10⁶ /M.

What about the Kd [18] of the same compound?
The Kd was 0.23 µM.

What about the Kd [19] of the same compound?
The Kd was 0.24 µM.

What about the KA (Escherichia coli) of the same compound?
Its KA is 4.2 ×10⁶ /M.

And the KA (Staphylococcus aureus)?
Its KA is 4.1 ×10⁶ /M.
